Measured values: ChEMBL document CHEMBL4819033, “Synthesis of Bioactive Diarylheptanoids from Alpinia officinarum and Their Mechanism of Action for Anticancer Properties in Breast Cancer Cells” (J Nat Prod, 2021)
Activity calls are given as the source filed them. No cut-off for these calls is given here.

Key:
[1] = tested on: MCF7; test: Antiproliferative activity against human MCF7 cells assessed as reduction in cell viability after 72 hrs by MTT assay; type: functional, cell-based; settings: for IC50: MCF7, 72 h
Outline: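 MCF-7 cells (DMEM, 10% FBS, 37 °C, 5% CO2) seeded 5 × 10³/well, left overnight, then exposed to compounds (0−50 μM) for 72 h. MTT added to 0.5 mg/mL final; formazan solubilised overnight with 10% SDS in 0.01 N HCl, absorbance at 570 nm. IC50 taken relative to vehicle (0.1% DMSO) as 100% survival. Triplicate determinations, three independent experiments; paclitaxel as positive control.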

[2] = tested on: MCF7; test: Induction of apoptosis in human MCF7 cells assessed as increase in sub-G1 cell population at 10 uM after 48 hrs by propidium iodide/RNase A staining based flow cytometric analysis (reference value: 5.4 +/- 2.1 %); type: functional
[3] = tested on: MCF7; test: Inhibition of colony formation in human MCF7 cells incubated for 10 days by crystal violet staining based assay; type: functional, cell-based; settings: dose 1-5 µM, time 10.0 day
Outline: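 Clonogenic survival: MCF-7 cells, 1 × 10³ per well, seeded overnight, then grown with 1, 2.5 or 5 μM in complete medium for 10 days. Colonies fixed with MeOH, stained with 0.5% crystal violet in 1:1 MeOH–water, counted. Surviving fraction corrected for plating efficiency, relative to vehicle; triplicates, three repeats.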

[4] = tested on: MCF7; test: Induction of lysosomal membrane permeabilization in human MCF7 cells at 5 to 10 uM […] by AO staining based flow cytometry; type: functional, cell-based; settings: dose 5-10 µM
[5] = tested on: MCF7; test: Induction of ROS generation in human MCF7 cells at 5 to 10 uM up to 3 hrs by DCFH-DA dye based flow cytometric analysis; type: functional, cell-based; settings: dose 5-10 µM, time hrs <=3
[6] = tested on: MCF7; test: Induction of mitochondrial membrane potential loss in human MCF7 cells incubated for 6 hrs by JC1 staining based flow cytometry; type: functional, cell-based; settings: dose 5-10 µM
Outline: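 JC-1 assay: MCF-7 cells (1 × 10⁵/well) treated at 5 or 10 μM (legend gives 6 h, methods 8 h), stained with JC-1 (5 μg/mL) for 30 min, trypsinised, and analysed by flow cytometry. MMP loss scored from the drop in red fluorescence MFI as fold of vehicle; CCCP 10 μM as positive control. Five repeats in triplicate.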

[7] = tested on: MCF7; test: Induction of lysosomal membrane permeabilization in human MCF7 cells after 6 hrs by AO staining based flow cytometry; type: functional, cell-based; settings: dose 5-10 µM
Outline: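 MCF-7 cells treated at 5 or 10 μM (0−10 μM) for various periods, washed with PBS, then stained with acridine orange (10 μM, 15 min, 37 °C) and analysed by flow cytometry. LMP measured from green-channel MFI at 6 h as fold of vehicle; five repeats in triplicate.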

[8] = tested on: MCF7; test: Induction of ROS generation in human MCF7 cells at 5 to 10 uM incubated for 6 hrs by DCFH-DA dye based flow cytometric analysis; type: functional, cell-based; settings: dose 5-10 µM
Outline: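 MCF-7 cells (1 × 10⁵/well) loaded with DCFH-DA (10 μM, 30 min), washed, then exposed to 5 or 10 μM for various periods (6 h quantified); H2O2 100 μM as positive control. DCF green fluorescence (ex 480/em 530 nm) read by flow cytometry, expressed as fold of vehicle. Three repeats in triplicate.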

[9] = tested on: MCF7; test: Induction of cell cycle arrest in human MCF7 cells assessed as accumulation at G2 phase at 5 to 10 uM incubated for 24 hrs by propidium iodide/RNase A staining based flow cytometry; type: functional; settings: dose 5-10 µM
Outline: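 For the cell cycle, MCF-7 cells were exposed to vehicle, 5 or 10 μM for 24 h, stained with PI/RNase in 0.1% sodium citrate containing Triton X-100, and phase distribution was quantified by flow cytometry. Three experiments, each in triplicate.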

[10] = tested on: U2OS; test: Antiproliferative activity against human U2OS cells assessed as reduction in cell viability after 72 hrs by MTT assay; type: functional, cell-based
Outline: (§1)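 U2-OS (ATCC) or INT-407 cells, cultured in DMEM with 10% FBS at 37 °C, 5% CO2, assayed by MTT reduction under the conditions used for MCF-7: 72 h exposure, absorbance at 570 nm, viability relative to 0.1% DMSO vehicle control; INT-407 tested up to 50 μM.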

[11] = tested on: MCF7; test: Induction of apoptosis in human MCF7 cells assessed as increase in sub-G1 cell population at 5 uM after 48 hrs by propidium iodide/RNase A staining based flow cytometric analysis (reference value: 5.4 +/- 2.1 %); type: functional
[12] = Antiproliferative activity against human INT-407 cells assessed as reduction in cell viability up to 50 uM after 72 hrs by MTT assay; type: cell-based; settings: intestine 407, 72 h; outline: as §1

IC50 [1] [µM] | IC50 [10] [µM] | SMILES | Activity [1] | Activity [2] [%] | inhibition [3] | Activity [4] | Activity [5] | Activity [6] | Activity [7] | Activity [8] | Activity [9] | Activity [11] [%] | Activity [12]
> 50 | – | COc1cc(CC[C@@H](O)CC(=O)CCc2ccccc2)ccc1O | Dose-Dependent Effect | – | – | – | – | – | – | – | – | – | –
> 50 | – | COc1cc(CC[C@H](O)CC(=O)CCc2ccccc2)ccc1O | Dose-Dependent Effect | – | – | – | – | – | – | – | – | – | –
3.9 | 10.7 | COc1cc(CC/C=C/C(=O)CCc2ccccc2)ccc1O | Dose-Dependent Effect | 27.5 | Dose-Dependent Effect | inactive | inactive | Dose-Dependent Effect | Dose-Dependent Effect | Active | Active | 16.3 | Non-Toxic
